Compound activity as filed in PubChem BioAssay.
SENP8 block-1 = SENP8 protease inhibitors, primary screen, biochemical, luminescence. Sentrin-specific protease 8 (Homo sapiens), Q96LD8. purified SENP8, Z-RLRGG-aminoluciferin cleavage. inhibition, % at 10 µM. 330,000 compounds, 1.2% hits; in the data active = inhibition above about 50%
SENP8 block-2 = human SENP8 protease inhibitors, primary screen, biochemical, fluorescence, Nedd8 protein substrate, uHTS | recombinant SENP8 | inhibition, % at 20 µM | 360,000 compounds, 0.64% hits | AID 602440, 2012; in the data active = inhibition mostly above about 40%, no sharp cut-off; inactive = mostly below about 27%
SENP6 inh = SENP6 protease inhibitors, primary screen, biochemical, luminescence, uHTS; Recombinant SENP6 catalytic domain, aminoluciferin luminescence; inhibition, % at 10 µM; 330,000 compounds, 1.8% hits;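 active = inhibition above about 50% at the single tested dose, limit read from the data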;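 note: plate controls were DMSO wells with enzyme for no effect and DMSO wells lacking enzyme for full effect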
Apaf-1 inh = inhibitors of human Apaf-1 apoptosome, primary screen, biochemical, DEVD-Rh110 fluorescence, uHTS | reconstituted apoptosome caspase-3 activity | inhibition, % at 20 µM | 330,000 compounds, 0.71% hits | AID 489030, 2010; active = inhibition of at least 40% at 20 µM;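 note: plate controls were DMSO wells for no effect and DEVD-CHO caspase inhibitor wells for full effect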
Target sequence (O14727 whole entry, looked up): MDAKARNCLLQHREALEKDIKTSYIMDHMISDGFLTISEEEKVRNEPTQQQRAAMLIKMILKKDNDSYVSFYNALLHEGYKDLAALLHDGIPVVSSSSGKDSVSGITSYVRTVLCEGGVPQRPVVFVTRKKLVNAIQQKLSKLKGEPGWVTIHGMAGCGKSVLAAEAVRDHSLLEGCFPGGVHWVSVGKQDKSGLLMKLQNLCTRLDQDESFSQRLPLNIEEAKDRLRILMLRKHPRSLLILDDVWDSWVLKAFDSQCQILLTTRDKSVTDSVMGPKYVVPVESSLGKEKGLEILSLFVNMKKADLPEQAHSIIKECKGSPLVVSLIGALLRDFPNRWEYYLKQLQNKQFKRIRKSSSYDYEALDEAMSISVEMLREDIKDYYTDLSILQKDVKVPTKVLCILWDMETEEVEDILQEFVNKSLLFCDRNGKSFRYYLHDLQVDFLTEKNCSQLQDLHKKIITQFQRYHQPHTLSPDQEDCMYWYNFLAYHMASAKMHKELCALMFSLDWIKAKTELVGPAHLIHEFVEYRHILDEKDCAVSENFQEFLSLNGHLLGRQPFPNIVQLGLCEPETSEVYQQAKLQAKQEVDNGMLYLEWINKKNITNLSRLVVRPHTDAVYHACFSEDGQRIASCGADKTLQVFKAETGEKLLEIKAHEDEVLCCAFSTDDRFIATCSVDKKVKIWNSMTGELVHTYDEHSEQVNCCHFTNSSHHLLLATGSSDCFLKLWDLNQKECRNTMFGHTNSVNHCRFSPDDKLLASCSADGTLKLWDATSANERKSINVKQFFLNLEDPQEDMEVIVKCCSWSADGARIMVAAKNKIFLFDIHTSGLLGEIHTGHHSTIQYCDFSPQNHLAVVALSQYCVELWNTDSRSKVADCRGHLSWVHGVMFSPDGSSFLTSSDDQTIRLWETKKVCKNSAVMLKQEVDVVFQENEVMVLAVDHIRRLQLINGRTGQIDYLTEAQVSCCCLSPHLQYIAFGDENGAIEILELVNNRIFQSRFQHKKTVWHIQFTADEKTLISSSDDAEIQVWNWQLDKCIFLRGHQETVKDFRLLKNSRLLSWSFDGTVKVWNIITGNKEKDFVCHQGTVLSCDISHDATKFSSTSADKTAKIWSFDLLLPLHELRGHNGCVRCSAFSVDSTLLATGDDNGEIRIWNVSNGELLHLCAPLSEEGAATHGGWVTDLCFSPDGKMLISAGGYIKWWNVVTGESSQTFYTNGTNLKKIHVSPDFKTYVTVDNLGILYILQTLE
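System: reconstituted apoptosome with Apaf-1, cytochrome c, caspase-9, procaspase-3, dATP; Signal: Rh110 fluorescence intensity; Schedule: 30 min compound preincubation, 50 min activation, room temperature; Reagent: cytochrome c trigger plus (Z-DEVD)2-Rh110 caspase-3 substrate.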
SENP7 block = SENP7 protease inhibitors, primary screen, biochemical, luminescence, uHTS. Sentrin-specific protease 7 (Homo sapiens), Q9BQF6. recombinant SENP7, Z-RLRGG-aminoluciferin luminescence, 40 min. inhibition, % at 5 µM. 330,000 compounds, 1.5% hits. AID 434973, 2010;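 active = inhibition above about 50% at the single test dose, limit read from the data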;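 note: plate controls were DMSO with enzyme for no effect and no enzyme buffer wells for full effect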
SENP1 inh = human SENP1 catalytic domain inhibitors, primary screen, biochemical, FRET, uHTS; recombinant SENP1 catalytic domain, CyPet-SUMO1-YPet FRET cleavage; inhibition, % at 10 µM; 360,000 compounds, 0.21% hits; AID 624204, 2012;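 active = inhibition at least 30% at 10 µM, raw YFP signal under a set limit, fluorescence ratio 0.5 to 1.5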;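 note: 0% = enzyme with DMSO and 100% = no enzyme wells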
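system = hSENP1 catalytic domain, recombinant | reagent = SFCypet-SUMO1-SFYpet substrate at 25 nM | doses = one dose per compound, 10 µM, 0.5% DMSO | incubation = enzyme reaction for 50 min at room temperature, dark | measured by = FRET, CFP and YFP emission | controls = no-enzyme low, enzyme-DMSO high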
SENP8 conf = SENP8 protease inhibitors, retest, confirmation, biochemical, luminescence, single concentration | shares compounds with SENP7 block | Recombinant SENP8, Z-RLRGG-aminoluciferin luminescence, 60 min | inhibition, % at 12.5 µM | 6,200 compounds, 40% hits;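 active = mean inhibition across replicates above about 50%, limit read from the data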
SENP6 conf = SENP6 protease inhibitors, confirmation, biochemical, luminescence, single concentration; recombinant SENP6, Z-RLRGG-aminoluciferin luminescence; shares compounds with SENP7 block; 6,200 compounds, 58% hits; AID 488915, 2010; inhibition, % at 12.5 µM
SENP7 confirm = SENP7 protease inhibitors, retest, confirmation, biochemical, luminescence, single concentration; shares compounds with SENP7 block; recombinant SENP7, Z-RLRGG-aminoluciferin luminescence, 40 min; inhibition, % at 12.5 µM; 6,200 compounds, 69% hits
Casp3 select = caspase-3 protease inhibitors, confirmation, selectivity assay for SENP inhibitor project, biochemical, single concentration; shares compounds with SENP7 block; purified caspase-3, Z-DEVD-aminoluciferin luminescence, 60 min; AID 488918, 2010; 6,200 compounds, 60% hits; inhibition, % at 12.5 µM;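 active = mean inhibition above about 50%, limit read from the data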;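 note: plate controls were enzyme with DMSO for no effect and wells without caspase-3 for full effect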
Luc interf = interferes with luciferase luminescence in SENP counter-screen; inhibition, % at 12.5 µM; 6,200 compounds, 39% hits; shares compounds with SENP7 block; Pre-incubated SENP8/Z-RLRGG-aminoluciferin, luciferase luminescence interference;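 active = mean inhibition above about 50% when retested at one dose, limit read from the data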;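 note: plate controls were DMSO wells with completed reaction for no effect and substrate without enzyme for full effect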
* hit, by the source's call; / = not tested or not shown. In the library only some 2.9% were active in any assay of this set; here they are far more common.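 Rule for the calls, unless noted: active = mean inhibition above about 50% in the one-dose retest (limit read from the data); inactive = the rest.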

SMILES	SENP8 block-1	SENP8 block-2	SENP6 inh	Apaf-1 inh	SENP7 block	SENP1 inh	SENP8 conf	SENP6 conf	SENP7 confirm	Casp3 select	Luc interf
COCCNC(=O)C1(C)CCN(C(=O)COc2ccc(Cl)cc2Cl)C1 (centres undefined)	/	11	/	/	/	1	/	/	/	/	/
CCC(CO)Oc1cc(NCc2ccccc2F)c2ncn(C(C)C)c2c1 (centres undefined)	15	15	23	14	14	-30	/	/	/	/	/
CCCCCC(=O)Nc1nc(C)c(-c2csc(Nc3ccccc3OCC)n2)s1	7	-55	1	20	12	-6	/	/	/	/	/
O=c1c2ccccc2oc2ccc(-c3ccc4[nH]ccc4c3)cc12	44	-81	53*	-1	48	-1	17	36	57*	18	17
Fc1cccc(/C=N/Nc2ccccn2)c1	55*	8	43	-1	74*	-1	51*	79*	95*	77*	35
Cc1ccccc1N(C=O)c1ccccc1C	/	9	/	/	/	1	/	/	/	/	/
Cn1c(=N)n(CC(=O)c2ccc(Br)s2)c2ccccc21	4	-62	10	3	1	-6	/	/	/	/	/
CC(C)N=C1NN=C(c2ccc(F)cc2)CS1	73*	4	65*	0	79*	1	84*	85*	99*	96*	89*
O=C(Nc1ccc2c(c1)CCC2)c1cccs1	62*	14	36	6	78*	1	83*	87*	96*	83*	83*
O=C(Nc1ccc2c(c1)CCC2)c1cccc(OC(F)F)c1	68*	16	79*	4	75*	1	61*	68*	91*	55*	69*
CCOc1ccc2nc(NC3=NC(C)(C)C=C(C)N3)nc(C)c2c1	-8	-127	-17	34	2	-16	/	/	/	/	/
O=C(Nc1nc2ccccc2[nH]1)c1ccccc1F	97*	10	96*	-21	99*	-1	2	99*	102*	98*	97*
Cc1cc(C)c(S(=O)(=O)Nc2ccc(N(C)C)cc2)c(C)c1-n1cnnn1	-2	6	2	7	14	-1	/	/	/	/	/
CN(C)c1ccc(-c2noc(-c3ccccc3O)n2)cc1	27	-50	-25	7	90*	0	11	19	17	50	12
COc1ccc(-n2ncc3c(SCC(=O)N4CCN(c5ccccc5OC)CC4)ncnc32)cc1	69*	11	32	20	12	-4	6	14	7	31	1
Cc1ccccc1-c1noc(-c2ccccc2F)n1	90*	19	84*	1	96*	1	78*	78*	94*	81*	61*
O=C(CNC(=O)c1ccccc1F)c1ccccc1	27	11	54*	-1	51*	1	44	43	81*	79*	53*
O=[N+]([O-])c1ccc(Nc2ccc3ccccc3c2)nc1	-16	12	-3	3	9	3	/	/	/	/	/
CCCCC(=O)Nc1cc(OC)c(NC(=S)Nc2ccc(OC)cc2)cc1OC	/	2	/	/	/	-1	/	/	/	/	/
CC(C)CN(C(=O)CSc1nc2ccccc2c(=O)n1C)C1CCS(=O)(=O)C1 (centres undefined)	-11	7	0	0	-5	-1	/	/	/	/	/
COc1cccc(-c2cc(C(F)(F)F)c(C#N)c(=O)[nH]2)c1	85*	-443	85*	0	35	-174	-14	70*	85*	70*	77*
CCN(CC)c1ncnc2c1ncn2[C@H]1CN(Cc2ccc(OC)cc2)C[C@@H](CO)O1	/	6	/	/	/	-1	/	/	/	/	/
COc1ccc([N+](=O)[O-])cc1NC(=O)COC(=O)Cc1cc(OC)c(OC)c(OC)c1	-12	25	-39	-3	-7	3	/	/	/	/	/
Cc1ccc(NC(=O)c2ccc(OCC3CCCO3)cc2)c(C)c1 (centres undefined)	-4	11	-14	-1	6	3	/	/	/	/	/
Cc1nn(-c2ccc(F)cc2)c2sc(C(=O)O)cc12	0	8	-10	-18	98*	3	4	2	6	-3	-13
SMILES	SENP8 block-1	SENP8 block-2	SENP6 inh	Apaf-1 inh	SENP7 block	SENP1 inh	SENP8 conf	SENP6 conf	SENP7 confirm	Casp3 select	Luc interf
O=C1Nc2ccc(Cl)cc2[C@@](C#CC2CC2)(C(F)(F)F)O1	8	/	4	13	1	/	/	/	/	/	/
O=C(CC(SCc1ccco1)c1ccc(O)cc1)c1cccs1 (centres undefined)	88*	-4	89*	7	58*	12	93*	91*	95*	46	87*
CC1=NN(C(N)=S)C(=O)C1N=Nc1ccc([N+](=O)[O-])cc1 (centres undefined)	87*	26	90*	10	89*	5	26	5	-3	-4	-8
CCOC1=C2CN(S(=O)(=O)c3ccc(C)cc3)[C@H](c3ccccc3)C[C@@H]2N(S(=O)(=O)c2ccc(C)cc2)[C@H](c2ccccc2)C1	/	7	/	/	/	-1	/	/	/	/	/
Cc1ccc(NC(=O)c2ccc3c(c2)OCCO3)nc1	26	4	56*	4	54*	1	48	46	81*	81*	60*
CCOC(=O)Cc1csc(NC(=O)CSc2ncnc3c2cnn3-c2ccc(OC)cc2)n1	71*	-333	75*	24	52*	-14	42	69*	59*	84*	12
O=C(Nc1ccccc1)O/N=C/c1ccc(F)cc1	42	15	68*	13	59*	3	67*	65*	89*	75*	48
COCCn1c(C)cc(C(=O)COC(=O)Cc2n[nH]c(=O)c3ccccc23)c1C	-11	-3	6	4	-9	-1	/	/	/	/	/
